Tests used:
[1] = Compound tested for CD34+ cell differentiation activity (%TPO) using CD34+ differentiation assay; type: functional, Homo sapiens
How it was run: (§1)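 Human bone marrow CD34+ cells from light density marrow cells (2 × 10^6 cells/mL) in IMDM with 20% v/v FCS and rhSCF 100 ng/mL, cultured with sample or TPO (maximal 100 ng/mL) for 10 days at 5% CO2 and 4% O2. Stained with FITC-anti-CD41 and FITC-anti-IgG1 isotype control, formaldehyde-fixed, flow cytometry; %CD41 = CD41 positive minus isotype positive.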

[2] = Effective concentration (EC50) required to inhibit CD34 cell differentiation; type: functional; settings: Homo sapiens; how it was run: as §1
[3] = target: T1, Thrombopoietin receptor (Homo sapiens) (UniProt P40238); test: Thrombopoietin luciferase activity in BAF-3 cells; type: cell-based; settings: BaF3
T1 sequence (whole entry): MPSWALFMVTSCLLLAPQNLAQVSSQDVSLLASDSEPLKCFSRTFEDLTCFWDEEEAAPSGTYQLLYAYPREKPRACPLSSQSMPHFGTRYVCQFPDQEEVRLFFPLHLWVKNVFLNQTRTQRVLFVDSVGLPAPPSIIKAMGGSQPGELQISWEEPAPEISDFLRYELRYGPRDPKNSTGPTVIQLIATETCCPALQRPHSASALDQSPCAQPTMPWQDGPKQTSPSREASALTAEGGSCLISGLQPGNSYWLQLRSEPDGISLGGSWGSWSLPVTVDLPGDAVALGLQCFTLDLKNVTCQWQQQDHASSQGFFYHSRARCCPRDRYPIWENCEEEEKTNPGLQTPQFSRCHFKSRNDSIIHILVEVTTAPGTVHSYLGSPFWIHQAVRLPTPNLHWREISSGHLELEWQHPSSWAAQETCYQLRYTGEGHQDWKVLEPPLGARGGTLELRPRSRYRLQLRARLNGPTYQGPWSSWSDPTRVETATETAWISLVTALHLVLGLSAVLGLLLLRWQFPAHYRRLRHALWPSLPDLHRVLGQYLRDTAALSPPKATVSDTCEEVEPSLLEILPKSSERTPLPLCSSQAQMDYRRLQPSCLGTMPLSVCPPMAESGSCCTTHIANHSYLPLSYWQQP

[4] = target: T2, Thrombopoietin receptor (Homo sapiens, UniProt P40238); test: Effective concentration for thrombopoietin luciferase activity was determined in BAF-3 cells; type: cell-based, BaF3
T2 sequence (P40238 whole entry): T1 sequence (whole entry)

[5] = Compound tested for UT7/TPO cell proliferation activity (%TPO) using proliferation assay.; type: functional, Homo sapiens
How it was run: (§2)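 UT7/TPO cells kept in IMDM/10% FBS/glutamine plus rhTPO, starved overnight without TPO. Cells (0.2 × 10^6/mL) in starving medium incubated with compounds (0.32% DMSO final) or rhTPO, 37 °C, 5% CO2, 72 h. Pellet DNA content read by BrdU kit. Mean value over control as % of maximal-TPO response, duplicates, plotted vs concentration for EC50.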

[6] = Effective concentration required to inhibit UT7/TPO cell proliferation was determined.; type: functional, cell-based; settings: Homo sapiens; how it was run: as §2

Compound	Efficacy [1] [%]	EC50 [2] [nM]	Efficacy [3] [%]	EC50 [4] [nM]	Efficacy [5] [%]	EC50 [6] [nM]	TPO [1] [%]	TPO [5] [%]
Cc1[nH]n(-c2cccc(C(F)(F)F)c2)c(=O)c1/N=N/c1c(O)cc(S(=O)(=O)O)c2ccccc12	95	100	62	40				
Cc1[nH]n(-c2cccc(Cl)c2)c(=O)c1/N=N/c1c(O)cc(S(=O)(=O)O)c2ccccc12			34	2000	45	500		
Cc1[nH]n(-c2ccc(C(F)(F)F)cc2)c(=O)c1/N=N/c1c(O)cc(S(=O)(=O)O)c2ccccc12			39	100	100			
Cc1[nH]n(-c2ccc(I)cc2)c(=O)c1/N=N/c1c(O)cc(S(=O)(=O)O)c2ccccc12	60		81	300	100			
Cc1[nH]n(-c2ccc(C(C)(C)C)cc2)c(=O)c1/N=N/c1c(O)cc(S(=O)(=O)O)c2ccccc12		30	86	20			100	100
Cc1ccc(-n2[nH]c(C)c(/N=N/c3c(O)cc(S(=O)(=O)O)c4ccccc34)c2=O)cc1C	100	200	100	40	90			
Cc1[nH]n(-c2ccc(Cl)cc2)c(=O)c1/N=N/c1c(O)cc(S(=O)(=O)O)c2ccccc12			47	2000	75			
Cc1ccc(-n2[nH]c(C)c(/N=N/c3c(O)cc(S(=O)(=O)O)c4ccccc34)c2=O)cc1			53	2000	90			
Cc1[nH]n(-c2ccc(Cl)c(Cl)c2)c(=O)c1/N=N/c1c(O)cc(S(=O)(=O)O)c2ccccc12			67	200	70			
